Results: ChEMBL document CHEMBL1165965, “Synthesis and structure-activity relationships of 1,2,3,4-tetrahydropyrido[2,3-b]pyrazines as potent and selective inhibitors of the anaplastic lymphoma kinase” (Bioorg Med Chem, 2010)

Target: ALK tyrosine kinase receptor (Homo sapiens, UniProt Q9UM73)
Assay: Inhibition of ALK by time-resolved fluorescence assay
How it was run: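 Baculovirus-expressed ALK (30 ng/ml) on plates coated with GST–PLC-gamma substrate in TBS. Reaction ran 15 min at 37 °C. Europium-labeled anti-phosphotyrosine antibody was added for 1 h at 37 °C, then enhancement solution for 30 min, and TRF was read. IC50 came from a variable-slope sigmoidal fit of % inhibition vs log concentration.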

Chain of ALK tyrosine kinase receptor (Q9UM73 whole entry): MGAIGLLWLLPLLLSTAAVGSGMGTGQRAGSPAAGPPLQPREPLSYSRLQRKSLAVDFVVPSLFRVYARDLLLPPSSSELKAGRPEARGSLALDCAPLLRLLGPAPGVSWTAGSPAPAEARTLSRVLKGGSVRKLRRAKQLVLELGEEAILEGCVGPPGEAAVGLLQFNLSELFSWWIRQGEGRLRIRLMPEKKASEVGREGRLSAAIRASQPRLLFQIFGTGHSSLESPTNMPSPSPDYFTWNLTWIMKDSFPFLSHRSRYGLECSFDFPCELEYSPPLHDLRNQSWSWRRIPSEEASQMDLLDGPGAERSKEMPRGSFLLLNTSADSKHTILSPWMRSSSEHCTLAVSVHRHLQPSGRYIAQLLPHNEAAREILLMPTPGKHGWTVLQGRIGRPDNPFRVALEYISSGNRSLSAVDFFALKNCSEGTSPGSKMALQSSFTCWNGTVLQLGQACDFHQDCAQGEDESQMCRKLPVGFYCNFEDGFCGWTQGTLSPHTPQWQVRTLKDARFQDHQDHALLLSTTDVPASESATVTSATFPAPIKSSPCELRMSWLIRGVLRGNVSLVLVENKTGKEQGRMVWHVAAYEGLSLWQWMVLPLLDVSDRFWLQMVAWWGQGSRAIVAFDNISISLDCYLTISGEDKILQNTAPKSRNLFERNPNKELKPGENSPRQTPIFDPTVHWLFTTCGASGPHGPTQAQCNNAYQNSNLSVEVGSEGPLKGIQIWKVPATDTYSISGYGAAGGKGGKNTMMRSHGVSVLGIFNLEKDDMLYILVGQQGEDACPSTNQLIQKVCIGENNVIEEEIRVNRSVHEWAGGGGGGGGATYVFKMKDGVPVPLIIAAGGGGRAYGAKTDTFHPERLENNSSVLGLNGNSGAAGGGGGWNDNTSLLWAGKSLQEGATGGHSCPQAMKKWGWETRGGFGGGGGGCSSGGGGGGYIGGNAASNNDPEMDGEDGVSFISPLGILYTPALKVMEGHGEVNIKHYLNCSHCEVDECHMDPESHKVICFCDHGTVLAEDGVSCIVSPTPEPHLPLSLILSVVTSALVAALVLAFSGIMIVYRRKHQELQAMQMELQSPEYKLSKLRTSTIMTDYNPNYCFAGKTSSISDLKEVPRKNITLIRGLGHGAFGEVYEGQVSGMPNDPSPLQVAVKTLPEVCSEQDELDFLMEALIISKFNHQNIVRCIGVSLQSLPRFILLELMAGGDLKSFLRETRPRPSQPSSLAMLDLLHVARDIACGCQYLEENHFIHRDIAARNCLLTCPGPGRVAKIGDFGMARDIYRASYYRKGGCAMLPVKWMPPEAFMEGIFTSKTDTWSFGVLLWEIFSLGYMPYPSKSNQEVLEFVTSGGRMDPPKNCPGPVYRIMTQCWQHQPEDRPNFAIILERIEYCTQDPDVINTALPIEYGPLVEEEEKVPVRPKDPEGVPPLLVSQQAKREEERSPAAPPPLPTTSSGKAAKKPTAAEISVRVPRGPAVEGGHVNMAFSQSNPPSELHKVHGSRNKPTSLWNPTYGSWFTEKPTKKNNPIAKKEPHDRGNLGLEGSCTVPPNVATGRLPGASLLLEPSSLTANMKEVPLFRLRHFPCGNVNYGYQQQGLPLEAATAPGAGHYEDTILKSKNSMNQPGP

Row | Compound | IC50
1 | CN1CCN(c2ccc(-c3cnc4c(c3)N(C(=O)Cc3cc(F)ccc3F)CCN4)cn2)CC1 | > 10000 nM
2 | CN1CCN(c2ccc(-c3cnc4c(c3)N(S(=O)(=O)c3cc(F)ccc3F)CCN4)cn2)CC1 | 465 nM
3 | CN1CCN(c2ccc(-c3cnc4c(c3)N(Cc3cc(Cl)ccc3Cl)CCN4C)cn2)CC1 | > 3000 nM
4 | O=C1CNc2ncc(-c3ccc(C(=O)N4CCC[C@H]4CN4CCCC4)cc3)cc2N1Cc1cc(F)ccc1F | 145 nM
5 | O=C1CNc2ncc(-c3ccc(C(=O)N4CCC[C@H]4CN4CCCC4)cc3)cc2N1Cc1ccccc1 | > 10000 nM
6 | CN1CCN(c2ccc(-c3cnc4c(c3)N(Cc3c(Cl)cccc3C(F)(F)F)CCN4)cn2)CC1 | 506 nM
7 | O=C(c1ccc(-c2cnc3c(c2)N(Cc2ccccc2)CCN3)cc1)N1CCC[C@H]1CN1CCCC1 | 256 nM
8 | O=C1CNc2ncc(-c3ccc(C(=O)N4CCC[C@H]4CN4CCCC4)cc3)cc2N1Cc1c(Cl)cccc1Cl | 278 nM
9 | CCOC(=O)c1ccc(-c2cnc3c(c2)N(Cc2cc(Cl)ccc2C(F)(F)F)CCN3)cc1 | > 3000 nM
10 | CN1CCN(c2ccc(-c3cnc4c(c3)C(Cc3cc(F)ccc3F)CCN4)cn2)CC1 (stereo not drawn) | 1540 nM
11 | O=C(c1ccc(-c2cnc3c(c2)N(Cc2c(Cl)cccc2Cl)CCN3)cc1)N1CCC[C@H]1CN1CCCC1 | 27 nM
12 | CN1CCN(c2ccc(-c3cnc4c(c3)C(Oc3c(F)ccc(F)c3Cl)CCN4)cn2)CC1 (stereo not drawn) | > 10000 nM
13 | O=C(c1ccc(-c2cnc3c(c2)N(Cc2cc(F)ccc2F)CCN3)cc1)N1CCC[C@H]1CN1CCCC1 | 15 nM
